# Reference: paper PMC10841594 (Cell chemical biology, 2023)
# How the values were obtained:
# [1] = tested on: ferroportin; experiment: Immunohistochemical staining for ferroportin; assay type: in vivo, mouse; settings: for ferroportin staining in liver vs untreated controls: livers of the mice imaged with FeAL-1
# Procedure, shortened: (§1)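 Tissues fixed in 4% paraformaldehyde, paraffin-embedded and cut into 4-µm sections. Liver, heart and tumor sections stained with anti-4-HNE (1:500) or anti-ferroportin (1:500). Liver and heart came from imaged mice: untreated, hepcidin 50 µg/mouse/day for 3 days, or doxorubicin 10 mg/kg IP once 5 days prior. Staining intensity quantified by IHC Profiler in ImageJ (liver/heart n=3 per condition).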
# [2] = tested on: 4-hydroxynonenal (4-HNE); experiment: Immunohistochemical staining for 4-HNE; assay type: in vivo, mouse
# Procedure, shortened: as §1
# [3] = tested on: non-heme iron; settings: DOX-treated mice, ex vivo methodology ref 16; cited from earlier work
# [4] = tested on: luciferase-expressing PDA and colon cancer cell lines; experiment: Cellular bioluminescence assays with FAC, BPY or hepcidin pre-treatment; assay type: cell-based
# Procedure, shortened: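 Cells stably expressing firefly/Renilla luciferase (lentiviral, puromycin-selected) in DMEM with 10% FBS, plated to reach 75% confluence and assayed two days after plating. Serum-free DMEM with FAC for 60 min at 37 °C, optionally BPY for 30 min. Hepcidin-25 (1, 2, 4 µg/mL) given 16 h beforehand. Probe at 75 µM in Ca/Mg-free HBSS for 25 min, IVIS imaging at 30 min. D-luciferin (25 µM, 5 min) control.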
# [5] = UPLC-MS Fe2+-fragmentation assay
# Procedure, shortened: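 Test compound at 40 µM final in 50 mM Tris-HCl pH 7.4/DMSO (9:1) with sodium ascorbate and ascorbic acid, each 2 mM final. Held 1 min at 37 °C, then sampled as the hemin-free control. Hemin added to 400 µM final and the mixture stirred at 37 °C. Aliquots taken at set time points over 62 min and analysed by UPLC-MS with UV at 303 nm.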
# [6] = tested on: SW1990 tumors; experiment: Dual-reporter orthotopic PDA xenograft imaging with FeAL-1; assay type: in vivo, mouse
# [7] = tested on: MiaPaca2-luc cells; experiment: Cellular assay comparing FeAL-1 and ICL-1 response; assay type: cell-based, human; settings: 20 μM probe, FAC 2 hours, imaged after 15 min
# [8] = Cell-free metal selectivity assay; assay type: biochemical
# [9] = tested on: SW-1990-luc cells; experiment: Cellular assay comparing FeAL-1 and ICL-1 response; assay type: cell-based, human; settings: 20 μM probe, FAC 2 hours, imaged after 15 min
# [10] = Storage stability of FeAL-1 powder; assay type: physicochemical; settings: stored as a powder at −20 °C under argon
# [11] = tested on: FC1245 tumors; experiment: Dual-reporter orthotopic PDA xenograft imaging with FeAL-1; assay type: in vivo, mouse
# [12] = tested on: MIA PaCa-2 tumors; experiment: as above; assay type: in vivo, mouse
# [13] = Pharmacokinetic study, plasma LC-MS/MS; assay type: in vivo, C57BL6 mice; settings: C57BL/6, mouse, ip, 20 mg/kg
# Procedure, shortened: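 Healthy C57BL/6 mice received a single IP dose at 20 mg/kg (2.5 mL/kg; 15 mice per group). Composite plasma sampling, n=3 per timepoint: orbital bleed under isoflurane at 5, 10, 15, 30 and 45 min, then terminal vena cava bleed under CO2 at 1, 2, 3, 4 and 7 h. Blood collected into EDTA and centrifuged to plasma.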
# [14] = untreated tumor-bearing mice, FeAL-1 36 mg/kg IP
# [15] = hepcidin 50 μg/mouse for three days
molecule,measurement,setting,value
"COc1cccc2c1C(=O)c1c(O)c3c(c(O)c1C2=O)C[C@@](O)(C(=O)CO)C[C@@H]3O[C@H]1C[C@H](N)[C@H](O)[C@H](C)O1 [DOX, doxorubicin]",ferroportin staining in liver vs untreated controls,[1],reduced ferroportin staining
same,4-HNE staining in heart tissue vs untreated controls,[2],increased 4-HNE staining
same,4-HNE staining in liver vs control group,[2],increased staining for 4-HNE
same,"elevation of non-heme iron in liver, spleen, kidneys and blood",[3],≤ 2 fold
"CN(CCN(C)C(=O)O[C@@H]1CCC[C@]2(C1)OOC1(O2)C2CC3CC(C2)CC1C3)C(=O)Oc1ccc2nc(C3=N[C@@H](C(=O)O)CS3)sc2c1 (stereo partly drawn) [FeAL-1, (S)-2-(6-(((2-(((((R,R)-dispiro[adamantane-2,3’-[1,2,4]trioxolane-5’,1’’-cyclohexan]-3’’-yl)oxy)carbonyl)(methyl)amino)ethyl)(methyl)carbamoyl)oxy)benzo[d]thiazol-2-yl)-4,5-dihydrothiazole-4-carboxylic acid]",bioluminescent signal in response to FAC supplementation,[4]; larger panel of cell lines,robust bioluminescent signal
same,bioluminescence response with BPY iron chelator treatment,[4]; with or without FAC,expected reduction in bioluminescence response
same,stability in assay media lacking hemin,[5]; control without hemin,stable in assay media lacking hemin
same,time point by which FeAL-1 is completely consumed,"[5]; reaction media containing ferrous hemin, 37 °C",≤ 1 min
same,time point at which released D-luciferin is detected,"[5]; reaction media containing ferrous hemin, second time point",12 min
same,normalized FeAL-1 Fluc/Rluc response,[6]; [14],~ 1.7
same,iron-dependent luminescent response compared with ICL-1,[7],stronger iron-dependent luminescent response from FeAL-1 than from ICL-1
same,luminescence response with Fe^2+ as ferrous ammonium sulfate (FAS),"[8]; 2.5 μM FeAL-1, 2 hours incubation, then 10 μg/mL luciferase",robust luminescence response
same,iron-dependent luminescent response compared with ICL-1,[9],stronger iron-dependent luminescent response from FeAL-1 than from ICL-1
same,stability on storage,[10],stable over several months
same,normalized FeAL-1 Fluc/Rluc response,[11]; [14],~ 0.7
same,normalized FeAL-1 Fluc/Rluc response,[12]; [14],~ 2.1
same,normalized luminescence signal in tumor relative to healthy liver,[12]; vs livers of non-tumor bearing mice,~ 10 fold
same,Cmax,[13],5.91 µM
same,Tmax,[13],1 h
O=C(O)[C@H]1CSC(c2nc3ccc(O)cc3s2)=N1 [D-luciferin],luminescent response of D-luciferin with increasing Fe^2+,"[8]; control experiment, D-luciferin instead of FeAL-1",not affected by increasing concentrations of Fe^2+
"hepcidin: hepatic peptide hormone, negative regulator of the iron export protein ferroportin",tumoral ferroportin expression vs untreated control animal,"[1]; FC1245 tumors, single comparison",decreased tumoral ferroportin expression
same,ferroportin staining in liver vs untreated controls,[1],reduced ferroportin staining
same,effect of hepcidin pre-treatment on FeAL-1 signal,"[4]; hepcidin 1, 2 and 4 μg/mL, 16 hours, FeAL-1 75 μM",corresponding increase in FeAL-1 signal across all cell lines
same,FeAL-1 Fluc/Rluc response after hepcidin pre-treatment,[6]; [15],~ 5
same,"FeAL-1 Fluc/Rluc response, hepcidin-treated vs untreated controls",[6]; [15],2–3 fold
same,"4-HNE staining of tumors, treated vs untreated controls",[2]; FC1245 tumors,not significantly different
same,4-HNE staining in heart tissue vs untreated controls,[2],"but not hepcidin-treated mice, showed increased 4-HNE staining"
same,4-HNE staining in liver vs control group,[2],increased staining for 4-HNE
same,effect of hepcidin treatment on tumor LIP,[11]; [15],measurably increased LIP in FC1245 tumors
same,FeAL-1 Fluc/Rluc response after hepcidin pre-treatment,[12]; [15],~ 5
same,"FeAL-1 Fluc/Rluc response, hepcidin-treated vs untreated controls",[12]; [15],2–3 fold
